Assay [1] concerns Mycobacterium tuberculosis. Description: Antimycobacterial activity against wild type Mycobacterium tuberculosis H37Rv ATCC 27294 after 2 weeks. It counts as functional. Conditions: 336 h. The essentials:
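M. tuberculosis H37Rv was grown in 7H9 with 0.05% Tween 80, 0.2% glycerol and ADC to OD650 0.2, then diluted 1:1000. It was added to 2-fold serial drug dilutions in the same medium (11 dilutions, 200 µM to 0.19 µM). Plates were incubated 2 weeks at 37°C and MIC99 read macroscopically. Three independent determinations.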

Assay [2] has as its system Mycobacterium tuberculosis. Description: Antimycobacterial activity against wild type Mycobacterium tuberculosis H37Rv NRP-2 stage after 3 weeks under anaerobic condition. It counts as functional. Conditions: 504 h. The essentials:
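H37Rv was anaerobically adapted from OD650 0.005 in glycerol-free Dubos broth, in sealed stirred tubes (head-space ratio 0.5) for 3 weeks at 37°C. Cultures were dispensed in an anaerobic chamber onto drug (2% DMSO final) and held anaerobically 7 days at 37°C. Cells were washed, 2-fold diluted and spotted on 7H11 agar for 3 weeks. MAC: 90% reduction in visible growth. Isoniazid and metronidazole controls; CFU counts corroborated.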

The test system of assay [3] is Mycobacterium tuberculosis. Description: Ratio of Kcat/Km for Mycobacterium tuberculosis F420-dependent nitroreductase by Michaelis-Menten equation. Put shortly:
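Buffer was 200 mM Tris pH 8.0 with 0.01% Triton X-100 and 20 µM H2F420. H2F420 was made with recombinant Mtb FGD1, which was then heat-inactivated (65°C, 10 min) and removed by ultrafiltration. F420 came from M. smegmatis.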

≈ marks a conversion by molar mass, not a printed value. A value given as a limit tells only on which side of the number the result lay.

What is called MIC is the least concentration at which growth counts as inhibited. What is called MBC is the lowest tested concentration that kills the bacteria rather than only halting them. Higher therefore signals less potent killing. As a reminder, the kcat/Km is the turnover number divided by the Michaelis constant.

Take `O=[N+]([O-])c1cn2c(n1)SC[C@@H](OCc1ccc(OC(F)(F)F)cc1)C2`: the MIC in assay [1] stood at 0.8 µM (≈ 0.3 µg/mL). For the same compound, the MBC in assay [2] was 25 µM (≈ 9.38 µg/mL). Besides, the kcat/Km in assay [3] stood at 0.146 µM⁻¹ min⁻¹.

For the compound `O=[N+]([O-])c1cn2c(n1)OC[C@@H](NCCc1ccc(OC(F)(F)F)cc1)C2`, in assay [1], the minimum inhibitory concentration (MIC) came to 0.16 µM (≈ 0.0596 µg/mL). The MBC in assay [2] is 6.25 µM (≈ 2.33 µg/mL). The kcat/Km in assay [3] is 0.11 µM⁻¹ min⁻¹.

In assay [1], `O=[N+]([O-])c1cn2c(n1)OC[C@@H](NCc1ccc(OC(F)(F)F)cc1)C2` yielded an MIC of 0.31 µM (≈ 0.111 µg/mL). Moreover, the MBC in assay [2] is 12.5 µM (≈ 4.48 µg/mL). Further, the kcat/Km in assay [3] is 0.172 µM⁻¹ min⁻¹.

In the case of `O=[N+]([O-])c1cn2c(n1)NC[C@@H](OCc1ccc(OC(F)(F)F)cc1)C2`, in assay [1], it took 0.8 µM (≈ 0.287 µg/mL) to inhibit growth (MIC). For the same compound, the MBC in assay [2] is 125 µM (≈ 44.8 µg/mL). For the same compound, the kcat/Km in assay [3] amounted to 0.243 µM⁻¹ min⁻¹.

`N[C@@H]1COc2nc([N+](=O)[O-])cn2C1` displayed an MIC in assay [1] greater than 100 µM. Besides, the MBC in assay [2] is greater than 500 µM.

On to `O=[N+]([O-])c1cn2c(n1)OC[C@@H](NCCCCc1ccc(OC(F)(F)F)cc1)C2`, for which, in assay [1], the MIC was determined as 0.039 µM (≈ 0.0156 µg/mL). In assay [2], this compound came in with an MBC of 3.13 µM (≈ 1.25 µg/mL). Also, the kcat/Km in assay [3] turned out to be 0.514 µM⁻¹ min⁻¹.

In the case of `O=[N+]([O-])c1cn2c(n1)S(=O)(=O)C[C@@H](OCc1ccc(OC(F)(F)F)cc1)C2`, in assay [1], the MIC is greater than 100 µM. The MBC in assay [2] came to 25 µM (≈ 10.2 µg/mL).

Turning to `O=[N+]([O-])c1cn2c(n1)OC[C@@H](OCc1ccc(OC(F)(F)F)cc1)C2` [PRETOMANID], in assay [1], the MIC was 0.8 µM (≈ 0.287 µg/mL). Moreover, the MBC in assay [2] worked out at 6.25 µM (≈ 2.25 µg/mL). For the same compound, the kcat/Km in assay [3] is 0.155 µM⁻¹ min⁻¹.

In turn, `O=C(COc1ccc(OC(F)(F)F)cc1)N[C@@H]1COc2nc([N+](=O)[O-])cn2C1` came in with an MIC in assay [1] of 0.05 µM (≈ 0.0201 µg/mL). This compound yielded an MBC in assay [2] of 62.5 µM (≈ 25.1 µg/mL). For the same compound, the kcat/Km in assay [3] turned out to be 0.017 µM⁻¹ min⁻¹.

Take `O=[N+]([O-])c1cn2c(n1)[S+]([O-])C[C@@H](OCc1ccc(OC(F)(F)F)cc1)C2` (stereo partly drawn): the MIC in assay [1] is greater than 100 µM. The MBC in assay [2] came out at 50 µM (≈ 19.6 µg/mL).

On to `CN1C[C@@H](OCc2ccc(OC(F)(F)F)cc2)Cn2cc([N+](=O)[O-])nc21`, for which it took 6.25 µM (≈ 2.33 µg/mL) to inhibit growth in assay [1] (MIC). Moreover, the minimum bactericidal concentration (MBC) in assay [2] was no less than 100 µM. Besides, the kcat/Km in assay [3] is 0.061 µM⁻¹ min⁻¹.

In assay [1], `O=[N+]([O-])c1cn2c(n1)SC[C@H](OCc1ccc(OC(F)(F)F)cc1)C2` gave an MIC of 50 µM (≈ 18.8 µg/mL). The MBC in assay [2] stood at 50 µM (≈ 18.8 µg/mL).

In assay [1], `CCCCc1ccc(CN[C@@H]2COc3nc([N+](=O)[O-])cn3C2)cc1` returned a minimal inhibitory concentration (MIC) of 0.78 µM (≈ 0.258 µg/mL). In assay [2], this compound gave an MBC of 50 µM (≈ 16.5 µg/mL). Moreover, the kcat/Km in assay [3] amounted to 0.054 µM⁻¹ min⁻¹.

As for `O=[N+]([O-])c1cn2c(n1)OC[C@@H](NCCCCCc1ccc(OC(F)(F)F)cc1)C2`, the lowest concentration to inhibit growth in assay [1] (MIC) was 0.078 µM (≈ 0.0323 µg/mL). The same compound returned an MBC in assay [2] of 6.25 µM (≈ 2.59 µg/mL). The kcat/Km in assay [3] turned out to be 0.91 µM⁻¹ min⁻¹.

`O=[N+]([O-])c1cn2c(n1)CC[C@@H](OCc1ccc(OC(F)(F)F)cc1)C2` came in with a minimum inhibitory concentration (MIC) in assay [1] of 25 µM (≈ 8.93 µg/mL). In assay [2], this compound displayed an MBC of 250 µM (≈ 89.3 µg/mL). Also, the kcat/Km in assay [3] was determined as 0.024 µM⁻¹ min⁻¹.

Compound `O=[N+]([O-])c1cn2c(n1)OC[C@@H](NCc1ccc(OCc3ccccc3)cc1)C2` showed an MIC in assay [1] of 0.15 µM (≈ 0.0571 µg/mL). The compound further came in with an MBC in assay [2] of 6.25 µM (≈ 2.38 µg/mL). The catalytic efficiency (kcat/Km) in assay [3] turned out to be 0.207 µM⁻¹ min⁻¹.

In assay [1], `O=CN1CC(OCc2ccc(OC(F)(F)F)cc2)Cn2cc([N+](=O)[O-])nc21` (single isomer, unassigned) came in with an MIC of 3.2 µM (≈ 1.24 µg/mL). The compound also gave an MBC in assay [2] of 25 µM (≈ 9.66 µg/mL). Further, the kcat/Km in assay [3] turned out to be 0.065 µM⁻¹ min⁻¹.

In assay [1], `O=[N+]([O-])c1cn2c(n1)OC[C@@H](NCc1ccc(OCc3ccc(OC(F)(F)F)cc3)cc1)C2` registered a minimum inhibitory concentration (MIC) of 0.16 µM (≈ 0.0743 µg/mL). In assay [2], the minimal bactericidal concentration (MBC) was 1.56 µM (≈ 0.724 µg/mL). The kcat/Km in assay [3] came out at 0.074 µM⁻¹ min⁻¹.

The compound `O=[N+]([O-])c1cn2c(n1)OC[C@@H](NCCCc1ccc(OC(F)(F)F)cc1)C2` yielded an MIC in assay [1] of 0.078 µM (≈ 0.0301 µg/mL). The same compound gave an MBC in assay [2] of 3.12 µM (≈ 1.21 µg/mL). Besides, in assay [3], the kcat/Km worked out at 0.307 µM⁻¹ min⁻¹.

In assay [1], `O=[N+]([O-])c1cn2c(n1)OC[C@@H](NCc1ccc(OCc3ccc(F)cc3)cc1)C2` came in with an MIC of 0.2 µM (≈ 0.0797 µg/mL). The same compound yielded an MBC in assay [2] of 2 µM (≈ 0.797 µg/mL). The kcat/Km in assay [3] was 0.452 µM⁻¹ min⁻¹.

In turn, `CC(=O)N1CC(OCc2ccc(OC(F)(F)F)cc2)Cn2cc([N+](=O)[O-])nc21` (single isomer, unassigned) returned an MIC in assay [1] of 6.25 µM (≈ 2.5 µg/mL). The compound also returned an MBC in assay [2] of 31.2 µM (≈ 12.5 µg/mL).

The values above are taken from ChEMBL document CHEMBL1140934, “Structure-activity relationships of antitubercular nitroimidazoles. 2. Determinants of aerobic activity and quantitative structure-activity relationships” (2009).
